An excerpt weighted towards active compounds, which were near 3% of everything screened.
NPY-Y2 PAM-ag: NPY-Y2 potentiators or agonists, primary screen, cell-based; actives 0.45% (n = 220,000); activation, % at 3.6 µM; cells expressing NPY-Y2, potentiator/agonist read-out; Neuropeptide Y receptor type 2 (Homo sapiens), P49146; in the data active = activation above about 27%;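 also: cells stimulated with NPY near EC25 plus isoproterenol at EC100; 0% = vehicle plus submaximal agonist and 100% = vehicle plus saturating agonist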
NPY Y2 blocker: NPY-Y2 receptor antagonists, primary screen, cell-based. Neuropeptide Y receptor type 2 (Homo sapiens), P49146. actives 0.99% (n = 140,000). NPY-Y2 expressing cells, antagonist mode. inhibition, % at 2.7 µM; in the data active = inhibition above about 17%;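 also: 0% = vehicle with agonist challenge and 100% = reference antagonist with challenge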
Hsp70 activator: Hsp70 transcriptional activators, primary screen, cell-based, HeLa, Hsp70 promoter luciferase, luminescence, 10 µM; HeLa Hsp70 promoter luciferase reporter; scaled: vehicle 0, proteasome-inhibitor control 100%; actives 0.04% (n = 200,000); AID 1203, 2008; activation, % at 10 µM;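 active = activation above the mean across all tested compounds plus 3 SD, cutoff set per campaign, cut at about 5.5% in these data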;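 also: 100% = MG132 at 30 µM as the positive control and 0% = DMSO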
NPY-Y1 antag: NPY-Y1 receptor antagonists, primary screen, cell-based | AID 1040, 2008 | HEK293-CNG Y1 cells, membrane potential fluorescence; NPY at EC95, then isoproterenol | inhibition, % at 3.6 µM | Neuropeptide Y receptor type 1 (Homo sapiens), P25929 | actives 1% (n = 200,000);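 active = inhibition above the campaign mean inhibition of all tested compounds plus 3 SD, cut at about 20% in these data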;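 also: 0% = DMSO wells given NPY plus isoproterenol and 100% = isoproterenol alone without NPY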
Target sequence (P25929 whole entry, looked up): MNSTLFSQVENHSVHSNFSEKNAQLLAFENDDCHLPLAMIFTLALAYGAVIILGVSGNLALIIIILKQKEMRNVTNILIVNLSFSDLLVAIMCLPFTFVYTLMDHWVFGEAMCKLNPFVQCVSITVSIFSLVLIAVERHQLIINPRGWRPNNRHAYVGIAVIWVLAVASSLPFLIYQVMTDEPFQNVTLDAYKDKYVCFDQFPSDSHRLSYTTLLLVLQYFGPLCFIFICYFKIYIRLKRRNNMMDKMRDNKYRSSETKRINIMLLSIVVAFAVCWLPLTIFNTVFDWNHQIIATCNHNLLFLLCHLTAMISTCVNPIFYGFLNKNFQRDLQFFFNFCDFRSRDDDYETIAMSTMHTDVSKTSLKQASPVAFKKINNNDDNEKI
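Test system – HEK293 Y1/CNG channel cell line · Also added – NPY agonist 25 nM, then isoproterenol 1 µM plus Ro 20-1724 25 µM · Compound dosing – one concentration, 3.6 µM, in 0.4% DMSO · Schedule – compound incubation 1 h at room temperature, readout 45 min post-stimulation · Technique – fluorescence, membrane potential probe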
Wee1 degr inh: Wee1 degradation inhibitors, primary screen, cell-based, HeLa, Wee1K328M-luciferase, luminescence; HeLa Luc-Wee1K328M stability; 100% = proteasome inhibitor MG132 effect; actives 1.2% (n = 220,000); AID 1321, 2008; reporter increase, % at 5 µM;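 active = activation above the mean of all tested compounds plus 3 SD, set per screening run, cut at about 8.8% in these data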;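 also: cells exposed to compound for 20 h before luminescence read; 0% = DMSO alone and 100% = MG132 at 30 µM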
NPY1 pot ag: NPY-Y1 receptor potentiators or agonists, primary screen, cell-based; NPY-Y1 expressing cells, potentiator/agonist activation; actives 0.37% (n = 220,000); Neuropeptide Y receptor type 1 (Homo sapiens), P25929; AID 1304, 2008; activation, % at 3.6 µM; in the data active = activation above about 33%, passing the limit was not always enough;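 also: cells stimulated with NPY at EC10 then isoproterenol at EC100; 0% = low agonist plus stimulus and 100% = saturating agonist plus stimulus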
Wee1 stab conf: Wee1 degradation inhibitors, confirmation, cell-based, HeLa, Wee1K328M-luciferase, luminescence, triplicate; HeLa Luc-Wee1K328M degradation; vehicle 0%, proteasome-blocked wells 100%; shares compounds with Wee1 degr inh; AID 1410, 2008; activation, % at 5 µM; actives 4% (n = 1,100); in the data active = activation above about 8.9%
An asterisk follows results filed as active; . = not tested or not shown.

SMILES	NPY-Y2 PAM-ag	NPY Y2 blocker	Hsp70 activator	NPY-Y1 antag	Wee1 degr inh	NPY1 pot ag	Wee1 stab conf
Cc1nn(-c2ccccc2)c(Cl)c1/C=N/NC(=O)OC(C)(C)C	-4	5	0	-3	-2	10	.
CCOC(=O)c1cnn(-c2cc(C(C)(C)C)nc3c(-c4ccccc4)c(C)nn23)c1N	-13	0	0	-1	4	11	.
COc1ccc(NC(=O)CNS(=O)(=O)c2ccc(Cl)cc2)cc1OC	7	0	0	-8	15*	-13	3
C/C(CC(=O)Nc1ccc(N(C)C)cc1)=N\NC(=O)c1ccncc1	-2	.	0	-3	-2	-18	.
c1ccc2c(-c3c[nH]c4ccccc34)c3ccccc3nc2c1	-31	8	0	4	12*	7	1
CC1CCCCN1C(=O)Cn1c(=O)n(-c2ccc(F)cc2)c(=O)c2sccc21 (stereo not given)	11	.	0	-1	11*	11	4
C=CCNC(=S)NCC=C	-4	.	.	.	0	-2	.
Cc1nc2ccccn2c1-c1csc(Nc2cccc(O)c2)n1	-14	.	0	-1	13*	2	11*
O=C(Nc1nc2ccccc2s1)c1ccc(OCC2CCCO2)cc1 (stereo not given)	8	3	0	-5	-1	11	.
CC1=CC(C)(C)N(S(=O)(=O)c2ccc(C)cc2)c2cc(C)ccc21	9	16	0	13	-2	-32	.
Cc1ccc2c(CSc3nnc(C4CC4)n3N)cc(=O)oc2c1C	13	1	0	3	12*	-4	2
COc1ccc(NC(=O)CN2CCC(NC(=O)C3CCCCC3)CC2)cc1	8	1	0	-5	15*	27	1
CCN(CC)S(=O)(=O)c1ccc(/C=C/C(=O)OCC#N)cc1	2	.	0	-5	-2	7	.
O=S1(=O)N=C(Nc2ccc(N3CCOCC3)c(Cl)c2)c2ccccc21	-6	.	1	1	11*	-16	6
COc1ccccc1C1SCCN1S(C)(=O)=O (stereo not given)	-4	4	0	1	21*	-8	5
Cc1cc(/C=C2\SC(=S)NC2=O)c(C)n1-c1ccccc1	17	.	.	.	15*	24	4
Cc1c(NC(=O)c2ccc(CN3CCc4ccccc4C3)cc2)c(=O)n(-c2ccccc2)n1C	14	1	0	3	0	8	.
O=C(NCCCn1ccnc1)/C(=C\c1cccnc1)NC(=O)c1ccccc1F	-4	.	0	1	21*	1	-2
CCC(C)n1c(OC)nc2c1c(=O)n(C)c(=O)n2C (stereo not given)	-1	.	0	2	6	14	.
NCCOc1ccccc1-c1ccccc1	7	7	0	7	5	0	.
CSc1ccccc1C(=O)NC1CCCCCC1	0	4	0	-1	14*	21	2
CC(C)(C)NC(=O)/C(=C/c1ccccc1F)NC(=O)c1ccc([N+](=O)[O-])cc1	-13	.	0	5	15*	8	2
O=C(O)c1cc(NC(=O)c2ccc(Cl)c([N+](=O)[O-])c2)cc(C(=O)O)c1	2	.	0	-7	1	13	.
O=C(c1ccc2c(c1)N(Cc1cccc(Cl)c1)C(=O)c1ccccc1S2(=O)=O)N1CCN(c2ccccn2)CC1	11	.	0	-4	1	11	.
CCC(C)N(C)Cc1cccc(C2(O)CCN(S(=O)(=O)c3ccc(F)c(C)c3)CC2)c1 (stereo not given)	-31	3	-1	2	-2	-22	.
SMILES	NPY-Y2 PAM-ag	NPY Y2 blocker	Hsp70 activator	NPY-Y1 antag	Wee1 degr inh	NPY1 pot ag	Wee1 stab conf
CC(C)C(=O)Nc1nnc(SCC(=O)NCc2ccc3c(c2)OCO3)s1	-9	.	0	3	12*	1	1
CCCSc1nsc(NC(=O)CCC)n1	-14	.	0	2	13*	-2	4
Cc1ccc(S(=O)(=O)N2c3ccccc3OCC2C(C)(C)C)cc1 (stereo not given)	-12	4	-1	11	21*	-26	2
S=c1[nH]nc(-c2cc(-c3ccsc3)n[nH]2)n1-c1cccc2ccccc12	0	.	0	10	-1	8	.
N#CCCn1c(O)c(N=NC(=O)CNC(=O)c2cccs2)c2ccccc21	-1	.	.	.	15*	-18	-1
NC(=O)COc1ccc2oc(-c3ccccc3)cc(=O)c2c1	-9	.	0	2	14*	-3	4
CCOC(=O)CC(NC(=O)Cn1nnc(-c2ccccc2C)n1)c1ccc(OC)cc1 (stereo not given)	2	.	0	-1	12*	5	2
COC(=O)c1cccc(Nc2ncnc3sccc23)c1	-9	.	0	9	14*	-33	0
CCCCN(C)CCCNC(=O)/C=C1\Sc2ccccc2NC1=O	5	.	0	-1	1	4	.
N/C(=N\OC(=O)Cc1ccc(-c2ccccc2)cc1)c1ccccn1	5	4	0	8	0	-11	.
O=[N+]([O-])c1ccc(N2CCCCC2)c(-c2nn[nH]n2)c1	-2	.	0	3	2	13	.
COc1ccc(/C=C/C(=O)c2ccccn2)cc1	-1	.	0	-2	12*	-1	-1
Cc1ccc(NC2=CC(=O)CC(c3ccc(Cl)cc3)C2)cc1 (stereo not given)	-3	1	-1	-2	15*	-1	1
COc1ccc(C(=O)NCCNC(=O)c2cc(OCC(F)(F)F)ccc2OCC(F)(F)F)cc1	0	7	0	-4	-1	-3	.
CCOc1ccc(C2N(c3ccc(F)cc3)C(=O)C3CCCN32)cc1OC (stereo not given)	-1	-1	0	0	-2	-4	.
Cc1ccc(S(=O)(=O)N2CCCCC2)cc1C(=O)Nc1cccnc1	-2	.	.	.	18*	6	2
O=c1cc(/C=C/c2ccccc2)oc2c1ccc1ccccc12	3	9	0	4	11*	0	7
Cc1ccc(S(=O)(=O)N(C)C)cc1NC(=O)COC(=O)/C(=C/c1ccc(F)cc1)c1cccs1	-1	2	0	-4	0	-8	.
O=C(CN1CCOCC1)N/N=C/C=C/c1ccccc1	-20	.	0	5	23*	-14	0
COc1ccc(NC(=O)c2onc(C)c2Cl)cc1	8	.	.	.	17*	10	-1

From PubChem BioAssay
